ChEMBL document CHEMBL1141177, “The novel L- and D-amino acid derivatives of hydroxyurea and hydantoins: synthesis, X-ray crystal structure study, and cytostatic and antiviral activity evaluations” (J Med Chem, 2005)
Converted amounts (≈) assume the structure as drawn.

What was measured:
[1] = tested on: WI-38; assay: Inhibition of normal human fibroblast cell line (WI 38) growth; type: functional, cell-based
Procedure, shortened: (§1)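 Monolayers in DMEM with 10% FBS, 2 mM L-glutamine, penicillin/streptomycin, 37 °C, 5% CO2. Cells seeded on day 0, then compounds added in 5- and 10-fold dilutions (10^-8–10^-4 M) for 72 h. MTT read-out at 570 nm. Percent growth calculated relative to time-zero and untreated OD. Quadruplicates in three experiments; IC50 by linear interpolation, highest concentration reported as ">" when not reached.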

[2] = tested on: L1210; assay: Inhibition of murine leukemia cells (L1210) growth; type: functional, cell-based; details: Mus musculus
[3] = tested on: MOLT-4; assay: Inhibition of human T-lymphocyte cell line (Molt4/C8) growth; type: functional, cell-based
[4] = Effective concentration required to reduce plaque formation by AD-169 strain of CMV virus in Human embryonic lung cells; type: functional, cell-based
Procedure, shortened: (§2)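 Plaque reduction assay in human embryonic lung (HEL) cell cultures, virus input 100 plaque forming units. Viruses: CMV strains AD-169 and Davis, VZV TK+ strain OKA and TK− strain 07/1. EC50 is the concentration that reduces virus plaque formation by 50%.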

[5] = tested on: HEp-2; assay: Inhibition of laryngeal carcinoma cell line (Hep-2) growth; type: functional, cell-based; details: Homo sapiens; procedure, shortened: as §1
[6] = tested on: HeLa; assay: Inhibition of cervical carcinoma cell line (HeLa) growth; type: functional, cell-based; details: Homo sapiens; procedure, shortened: as §1
[7] = tested on: Human alphaherpesvirus 3; assay: Effective concentration of compound required to reduce plaque formation by OKA strain of thymidine kinase positive VZ virus TK+ in human embryonic lung cells; type: functional, organism-based; details: Human alphaherpesvirus 3, lung
[8] = tested on: Human alphaherpesvirus 3; assay: Reduction of plaque formation by VZV07/1 strain of thymidine kinase(TK-) deficient VZ virus in human embryonic lung cells; type: functional, organism-based; details: Human alphaherpesvirus 3, lung
[9] = tested on: HEL; assay: Minimum cytotoxic concentration of compound that causes alteration of cell morphology in human embryonic lung cells; type: functional
Procedure, shortened: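 Human embryonic lung (HEL) cells were examined microscopically. MCC is the minimum concentration that causes a detectable alteration of cell morphology.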

[10] = tested on: MIA PaCa-2; assay: Inhibition of pancreatic carcinoma cell line (MiaPaCa-2) growth; type: functional, cell-based; details: Homo sapiens; procedure, shortened: as §1
[11] = tested on: MCF7; assay: Inhibition of breast carcinoma cell line (MCF-7) growth; type: functional, cell-based; details: Homo sapiens; procedure, shortened: as §1
[12] = tested on: HEL; assay: Cytotoxic concentration to reduce the 50% cell growth of human embryonic lung cells; type: functional; details: Homo sapiens, HEL; read-out: CC50
[13] = Effective concentration required to reduce plaque formation by Davis strain of CMV virus in Human embryonic lung cells; type: functional, cell-based; procedure, shortened: as §2
[14] = tested on: SW-620; assay: Inhibition of colon carcinoma cell line (SW 620) growth; type: functional, cell-based; details: Homo sapiens; procedure, shortened: as §1

Compound | IC50 [1] [µM] | IC50 [2] [µM] | IC50 [3] [µM] | EC50 [4] [µg/mL] | IC50 [5] [µM] | IC50 [6] [µM] | EC50 [7] [µg/mL] | EC50 [8] [µg/mL] | MCC [9] [µg/mL] | IC50 [10] [µM] | IC50 [11] [µM] | CC50 [12] [µg/mL] | EC50 [13] [µg/mL] | IC50 [14] [µM]
O=C(C(Cc1ccccc1)NC(=O)n1nnc2ccccc21)N1CCCC1 (configuration not stated) | > 100 | 133 | 123 | > 200 | ≥ 100 | > 100 | 117 (≈ 322 µM) | 106 (≈ 292 µM) | > 200 | > 100 | ≥ 100 | 148 (≈ 406 µM) | > 200 | > 100
CC(C)C(NC(=O)NO)C(=O)NC1CCCC1 (configuration not stated) | > 100 | > 200 | > 200 | – | 33.4 | > 100 | – | – | – | > 100 | > 100 | – | – | > 100
O=C(NC1CCCC1)C(Cc1ccccc1)NC(=O)n1nnc2ccccc21 (configuration not stated) | > 100 | 68 | 61 | > 3.2 | 95 | 53.8 | > 3.2 | > 3.2 | 16 | > 100 | 92 | 15.5 (≈ 41.1 µM) | > 3.2 | > 100
CCC(C)C1NC(=O)N(C2CCCC2)C1=O (configuration not stated) | – | – | > 200 | – | – | – | – | – | – | – | – | – | – | –
CCC(C)C(NC(=O)n1nnc2ccccc21)C(=O)NCc1ccccc1 (configuration not stated) | – | – | 96 | – | – | – | – | – | – | – | – | – | – | –
O=C(NO)NC(C(=O)Nc1ccccc1)c1ccccc1 (configuration not stated) | – | – | > 200 | – | – | – | – | – | – | – | – | – | – | –
O=C(NO)NC(C(=O)NC(c1ccccc1)c1ccccc1)c1ccccc1 (configuration not stated) | > 100 | 18 | 39 | – | 83.9 | 42 | – | – | – | 31.8 | 83.8 | – | – | 63.7
O=C(NO)NC(Cc1ccccc1)C(=O)NCc1ccccc1 (configuration not stated) | > 100 | 17 | 12 | – | > 100 | > 100 | – | – | – | > 100 | – | – | – | > 100
O=C(NO)NC(C(=O)N1CCCCC1)c1ccccc1 (configuration not stated) | 6.7 | 80 | 125 | – | > 100 | > 100 | – | – | – | > 100 | > 100 | – | – | > 100
CC(C)C(NC(=O)n1nnc2ccccc21)C(=O)NC1CCCCC1 (configuration not stated) | ≥ 100 | 108 | 97 | > 80 | 60 | 96.4 | > 3.2 | > 3.2 | ≥ 80 | > 100 | 79.3 | 90 (≈ 262 µM) | > 16 | > 100
O=C(NCC1CCCCC1)C(NC(=O)n1nnc2ccccc21)c1ccccc1 (configuration not stated) | > 100 | 98 | 73 | > 16 | 68.6 | 79.8 | > 3.2 | > 3.2 | ≥ 16 | 72.7 | 35.6 | 43.4 (≈ 111 µM) | – | > 100
O=C(NC1CCCCC1)C(NC(=O)n1nnc2ccccc21)c1ccccc1 (configuration not stated) | > 100 | 95 | 92 | > 3.2 | 69.7 | 67 | > 0.64 | > 3.2 | ≥ 16 | ≥ 100 | 57.6 | 15 (≈ 39.7 µM) | > 16 | > 100
CCC(C)C(NC(=O)n1nnc2ccccc21)C(=O)NC1CCCC1 (configuration not stated) | – | – | 94 | – | – | – | – | – | – | – | – | – | – | –
O=C(NC(c1ccccc1)c1ccccc1)C(NC(=O)n1nnc2ccccc21)c1ccccc1 (configuration not stated) | 100 | 114 | 89 | > 16 | 59.1 | 33.3 | > 3.2 | > 3.2 | 80 | 42.5 | 34.2 | 38.3 (≈ 83 µM) | > 16 | 51.7
O=C(NO)NC(Cc1ccccc1)C(=O)NC1CCCCC1 (configuration not stated) | > 100 | 18 | 19 | – | 94.2 | 58 | – | – | – | 30.6 | ≥ 100 | – | – | 100
O=C(NCc1ccccc1)C(Cc1ccccc1)NC(=O)n1nnc2ccccc21 (configuration not stated) | – | – | 145 | – | – | – | – | – | – | – | – | – | – | –
